Assays:
[1] = Cytotoxicity against human H1299 cells at 1 uM after 48 hrs by MTT assay; type: functional; conditions: NCI-H1299, 48 h
Summary of the method: (§1)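 H1299 non-small cell lung cancer cells were grown in RPMI 1640 with 10% FBS, penicillin and streptomycin at 37 °C under 5% CO2. About 2 × 10³ cells per well were seeded and left 24 h. Compounds were dissolved fresh in DMSO, diluted into complete medium and applied for 48 h. MTT was then added for 4 h at 37 °C, followed by lysis buffer (20% SDS, 50% DMF) for 16 h, and absorbance was read at 550 nm.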

[2] = Cytotoxicity against human H1299 cells at 10 uM after 48 hrs by MTT assay; type: functional; conditions: NCI-H1299, 48 h; summary of the method: as §1
[3] = Cytotoxicity against human H1299 cells at 100 uM after 48 hrs by MTT assay; type: functional; conditions: NCI-H1299, 48 h; summary of the method: as §1
EKVX = assay: Antiproliferative activity against human EKVX cells assessed as cell growth at 10 uM; type: functional; conditions: read-out: Activity
Summary of the method: (§2)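 NCI 60 cell line panel, single-dose screen (10^-5 M) run by the developmental therapeutics program protocol. Results are given as growth percent of treated cells relative to untreated control cells for each line.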

HOP-62 = assay: Antiproliferative activity against human HOP62 cells assessed as cell growth at 10 uM; type: functional; conditions: read-out: Activity; summary of the method: as §2
SW-620 = assay: Antiproliferative activity against human SW620 cells assessed as cell growth at 10 uM; type: functional; conditions: read-out: Activity
Summary of the method: (§3)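 NCI 60 cell line panel, single dose (10^-5 M), run per the Developmental Therapeutics Program protocol (one dose mean graph). Each result is the growth percentage of treated cells relative to untreated control cells.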

[4] = Antiproliferative activity against human Hs 578T cells assessed as cell growth at 10 uM; type: functional; conditions: read-out: Activity; summary of the method: as §2
MDA-MB-435 = assay: Antiproliferative activity against human MDA-MB-435 cells assessed as cell growth at 10 uM; type: functional; conditions: read-out: Activity; summary of the method: as §2
NCI/ADR-RES = assay: Antiproliferative activity against human NCI/ADR-RES cells assessed as cell growth at 10 uM; type: functional; conditions: read-out: Activity; summary of the method: as §2
T47D = assay: Antiproliferative activity against human T47D cells assessed as cell growth at 10 uM; type: functional; conditions: read-out: Activity; summary of the method: as §3
OVCAR-3 = assay: Antiproliferative activity against human OVCAR-3 cells assessed as cell growth at 10 uM; type: functional; conditions: read-out: Activity; summary of the method: as §2
OVCAR-4 = assay: Antiproliferative activity against human OVCAR4 cells assessed as cell growth at 10 uM; type: functional; conditions: read-out: Activity; summary of the method: as §2
OVCAR-5 = assay: Antiproliferative activity against human OVCAR5 cells assessed as cell growth at 10 uM; type: functional; conditions: read-out: Activity; summary of the method: as §2
SK-OV-3 = assay: Antiproliferative activity against human SKOV3 cells assessed as cell growth at 10 uM; type: functional; conditions: read-out: Activity; summary of the method: as §2
CCRF-CEM = assay: Antiproliferative activity against human CCRF-CEM cells assessed as cell growth at 10 uM; type: functional; conditions: read-out: Activity; summary of the method: as §2
HL-60(TB) = assay: Antiproliferative activity against human HL-60(TB) cells assessed as cell growth at 10 uM; type: functional; conditions: read-out: Activity
Summary of the method: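 NCI Developmental Therapeutics Program 60-cell-line one-dose screen at 10^-5 M. Readout is growth percentage of treated cells relative to untreated control cells.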

K562 = assay: Antiproliferative activity against human K562 cells assessed as cell growth at 10 uM; type: functional; conditions: read-out: Activity; summary of the method: as §2
MOLT-4 = assay: Antiproliferative activity against human MOLT4 cells assessed as cell growth at 10 uM; type: functional; conditions: read-out: Activity; summary of the method: as §2
SR = assay: Antiproliferative activity against human SR cells assessed as cell growth at 10 uM; type: functional; conditions: read-out: Activity; summary of the method: as §3
786-0 = assay: Antiproliferative activity against human 786-0 cells assessed as cell growth at 10 uM; type: functional; conditions: read-out: Activity; summary of the method: as §2
A498 = assay: Antiproliferative activity against human A498 cells assessed as cell growth at 10 uM; type: functional; conditions: read-out: Activity; summary of the method: as §2
SN12C = assay: Antiproliferative activity against human SN12C cells assessed as cell growth at 10 uM; type: functional; conditions: read-out: Activity; summary of the method: as §2
M14 = assay: Antiproliferative activity against human M14 cells assessed as cell growth at 10 uM; type: functional; conditions: read-out: Activity; summary of the method: as §2
Malme-3M = assay: Antiproliferative activity against human MALME-3M cells assessed as cell growth at 10 uM; type: functional; conditions: read-out: Activity; summary of the method: as §2
SK-MEL-2 = assay: Antiproliferative activity against human SK-MEL-2 cells assessed as cell growth at 10 uM; type: functional; conditions: read-out: Activity; summary of the method: as §2
SK-MEL-28 = assay: Antiproliferative activity against human SK-MEL-28 cells assessed as cell growth at 10 uM; type: functional; conditions: read-out: Activity; summary of the method: as §2
SK-MEL-5 = assay: Antiproliferative activity against human SK-MEL-5 cells assessed as cell growth at 10 uM; type: functional; conditions: read-out: Activity; summary of the method: as §2
UACC-257 = assay: Antiproliferative activity against human UACC257 cells assessed as cell growth at 10 uM; type: functional; conditions: read-out: Activity; summary of the method: as §3
UACC-62 = assay: Antiproliferative activity against human UACC62 cells assessed as cell growth at 10 uM; type: functional; conditions: read-out: Activity; summary of the method: as §3
DU-145 = assay: Antiproliferative activity against human DU145 cells assessed as cell growth at 10 uM; type: functional; conditions: read-out: Activity; summary of the method: as §2
PC-3 = assay: Antiproliferative activity against human PC3 cells assessed as cell growth at 10 uM; type: functional; conditions: read-out: Activity; summary of the method: as §2
SF-268 = assay: Antiproliferative activity against human SF268 cells assessed as cell growth at 10 uM; type: functional; conditions: read-out: Activity; summary of the method: as §2
SF-295 = assay: Antiproliferative activity against human SF295 cells assessed as cell growth at 10 uM; type: functional; conditions: read-out: Activity; summary of the method: as §2
SF-539 = assay: Antiproliferative activity against human SF539 cells assessed as cell growth at 10 uM; type: functional; conditions: read-out: Activity; summary of the method: as §2
SNB-19 = assay: Antiproliferative activity against human SNB19 cells assessed as cell growth at 10 uM; type: functional; conditions: read-out: Activity; summary of the method: as §2
SNB-75 = assay: Antiproliferative activity against human SNB75 cells assessed as cell growth at 10 uM; type: functional; conditions: read-out: Activity; summary of the method: as §3
U-251 = assay: Antiproliferative activity against human U251 cells assessed as cell growth at 10 uM; type: functional; conditions: read-out: Activity; summary of the method: as §3
NCI-H226 = assay: Antiproliferative activity against human NCI-H226 cells assessed as cell growth at 10 uM; type: functional; conditions: read-out: Activity; summary of the method: as §2
NCI-H23 = assay: Antiproliferative activity against human NCI-H23 cells assessed as cell growth at 10 uM; type: functional; conditions: read-out: Activity; summary of the method: as §2
NCI-H522 = assay: Antiproliferative activity against human NCI-H522 cells assessed as cell growth at 10 uM; type: functional; conditions: read-out: Activity; summary of the method: as §2
COLO 205 = assay: Antiproliferative activity against human COLO205 cells assessed as cell growth at 10 uM; type: functional; conditions: read-out: Activity; summary of the method: as §2
HCT-116 = assay: Antiproliferative activity against human HCT116 cells assessed as cell growth at 10 uM; type: functional; conditions: read-out: Activity; summary of the method: as §2
HCT-15 = assay: Antiproliferative activity against human HCT15 cells assessed as cell growth at 10 uM; type: functional; conditions: read-out: Activity; summary of the method: as §2
HT-29 = assay: Antiproliferative activity against human HT-29 cells assessed as cell growth at 10 uM; type: functional; conditions: read-out: Activity; summary of the method: as §2
[5] = target: Telomerase reverse transcriptase (Homo sapiens) (UniProt O14746); assay: Inhibition of TERT in human H1299 cells assessed as residual transcriptional activity at 1 uM after 24 hrs by SEAP reporter gene assay; values are per cent of control
Chain of Telomerase reverse transcriptase (Homo sapiens) (O14746 whole entry): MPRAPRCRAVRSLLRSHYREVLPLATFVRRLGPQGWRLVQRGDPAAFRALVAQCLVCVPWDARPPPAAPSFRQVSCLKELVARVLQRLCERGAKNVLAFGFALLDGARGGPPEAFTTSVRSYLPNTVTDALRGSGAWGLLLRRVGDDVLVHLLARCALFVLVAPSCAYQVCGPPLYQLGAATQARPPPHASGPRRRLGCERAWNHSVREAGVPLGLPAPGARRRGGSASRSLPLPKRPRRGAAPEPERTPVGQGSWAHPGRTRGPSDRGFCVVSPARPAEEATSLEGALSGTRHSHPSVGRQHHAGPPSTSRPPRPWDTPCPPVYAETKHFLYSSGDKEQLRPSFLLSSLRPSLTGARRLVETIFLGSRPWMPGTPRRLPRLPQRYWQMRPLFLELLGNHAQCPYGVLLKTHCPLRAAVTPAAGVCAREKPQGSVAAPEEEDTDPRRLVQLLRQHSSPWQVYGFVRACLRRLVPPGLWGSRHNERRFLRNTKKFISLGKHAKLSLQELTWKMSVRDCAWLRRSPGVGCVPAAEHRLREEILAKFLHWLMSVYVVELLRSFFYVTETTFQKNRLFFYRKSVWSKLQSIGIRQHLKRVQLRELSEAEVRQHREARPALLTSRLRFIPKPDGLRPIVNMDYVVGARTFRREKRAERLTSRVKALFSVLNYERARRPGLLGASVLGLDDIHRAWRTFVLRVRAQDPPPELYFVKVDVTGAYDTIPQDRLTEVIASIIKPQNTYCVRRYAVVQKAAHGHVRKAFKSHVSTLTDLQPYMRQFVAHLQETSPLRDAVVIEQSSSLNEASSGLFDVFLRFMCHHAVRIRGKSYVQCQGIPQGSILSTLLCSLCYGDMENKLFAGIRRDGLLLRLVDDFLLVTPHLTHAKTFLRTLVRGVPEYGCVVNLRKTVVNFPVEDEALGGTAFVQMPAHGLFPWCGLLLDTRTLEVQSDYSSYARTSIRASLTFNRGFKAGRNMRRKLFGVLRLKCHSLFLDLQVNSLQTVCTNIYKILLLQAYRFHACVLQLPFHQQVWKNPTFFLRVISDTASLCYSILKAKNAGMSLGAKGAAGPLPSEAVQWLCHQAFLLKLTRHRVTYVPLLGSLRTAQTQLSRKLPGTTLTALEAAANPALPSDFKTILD

[6] = target: Telomerase reverse transcriptase (Homo sapiens) (UniProt O14746); assay: Inhibition of TERT in human H1299 cells assessed as residual transcriptional activity at 10 uM after 24 hrs by SEAP reporter gene assay; values are per cent of control
CAKI-1 = assay: Antiproliferative activity against human Caki1 cells assessed as cell growth at 10 uM; type: functional; conditions: read-out: Activity; summary of the method: as §2

Compound: CCc1nc2ccc3c(c2[nH]1)C(=O)c1ccccc1C3=O
- viability at 1 µM [1]: 88%
- viability at 10 µM [2]: 82%
- viability at 100 µM [3]: 37%
- growth at 10 µM (EKVX): 52.3%
- growth at 10 µM (HOP-62): 97.7%
- growth at 10 µM (SW-620): 73.1%
- growth at 10 µM [4]: -18.6%
- growth at 10 µM (MDA-MB-435): 84.4%
- growth at 10 µM (NCI/ADR-RES): 74.4%
- growth at 10 µM (T47D): 63%
- growth at 10 µM (OVCAR-3): 78.2%
- growth at 10 µM (OVCAR-4): 48.8%
- growth at 10 µM (OVCAR-5): 102%
- growth at 10 µM (SK-OV-3): 25.8%
- growth at 10 µM (CCRF-CEM): 45.4%
- growth at 10 µM (HL-60(TB)): 41.8%
- growth at 10 µM (K562): 64.4%
- growth at 10 µM (MOLT-4): 64.2%
- growth at 10 µM (SR): 52.5%
- growth at 10 µM (786-0): 76.6%
- growth at 10 µM (A498): 28.9%
- growth at 10 µM (SN12C): 68.5%
- growth at 10 µM (M14): 60.1%
- growth at 10 µM (Malme-3M): 56.9%
- growth at 10 µM (SK-MEL-2): 40.1%
- growth at 10 µM (SK-MEL-28): 86.8%
- growth at 10 µM (SK-MEL-5): 60.8%
- growth at 10 µM (UACC-257): 39.7%
- growth at 10 µM (UACC-62): 51.4%
- growth at 10 µM (DU-145): 61.6%
- growth at 10 µM (PC-3): 48.5%
- growth at 10 µM (SF-268): 80.4%
- growth at 10 µM (SF-295): 75.8%
- growth at 10 µM (SF-539): 83.2%
- growth at 10 µM (SNB-19): 74.9%
- growth at 10 µM (SNB-75): 55.1%
- growth at 10 µM (U-251): 60.1%
- growth at 10 µM (NCI-H226): 75.9%
- growth at 10 µM (NCI-H23): 71.4%
- growth at 10 µM (NCI-H522): 41.5%
- growth at 10 µM (COLO 205): 69.7%
- growth at 10 µM (HCT-116): 47.6%
- growth at 10 µM (HCT-15): 42.2%
- growth at 10 µM (HT-29): 64.5%
- residual activity [5]: 70%
- residual activity [6]: 59%

Compound: O=C1c2ccccc2C(=O)c2c1ccc1nc(-c3ccc4c(c3)OCO4)[nH]c21
- viability at 1 µM [1]: 79%
- viability at 10 µM [2]: 67%
- viability at 100 µM [3]: 40%
- growth at 10 µM (EKVX): 94.2%
- growth at 10 µM (HOP-62): 114%
- growth at 10 µM (SW-620): 91.9%
- growth at 10 µM [4]: 106%
- growth at 10 µM (MDA-MB-435): 110%
- growth at 10 µM (NCI/ADR-RES): 105%
- growth at 10 µM (T47D): 107%
- growth at 10 µM (OVCAR-3): 107%
- growth at 10 µM (OVCAR-4): 101%
- growth at 10 µM (OVCAR-5): 111%
- growth at 10 µM (SK-OV-3): 139%
- growth at 10 µM (CCRF-CEM): 99.6%
- growth at 10 µM (HL-60(TB)): 127%
- growth at 10 µM (K562): 80.6%
- growth at 10 µM (MOLT-4): 105%
- growth at 10 µM (SR): 91.7%
- growth at 10 µM (786-0): 107%
- growth at 10 µM (A498): 91.7%
- growth at 10 µM (CAKI-1): 114%
- growth at 10 µM (SN12C): 101%
- growth at 10 µM (M14): 120%
- growth at 10 µM (SK-MEL-2): 41.5%
- growth at 10 µM (SK-MEL-28): 116%
- growth at 10 µM (SK-MEL-5): 98.7%
- growth at 10 µM (UACC-257): 117%
- growth at 10 µM (UACC-62): 98.1%
- growth at 10 µM (DU-145): 107%
- growth at 10 µM (PC-3): 107%
- growth at 10 µM (SF-268): 100%
- growth at 10 µM (SF-295): 115%
- growth at 10 µM (SF-539): 108%
- growth at 10 µM (SNB-19): 121%
- growth at 10 µM (SNB-75): 102%
- growth at 10 µM (U-251): 111%
- growth at 10 µM (NCI-H226): 97%
- growth at 10 µM (NCI-H23): 94.3%
- growth at 10 µM (NCI-H522): 83.3%
- growth at 10 µM (COLO 205): 126%
- growth at 10 µM (HCT-116): 116%
- growth at 10 µM (HCT-15): 106%
- growth at 10 µM (HT-29): 95.8%
- residual activity [5]: 61%
- residual activity [6]: 61%

Reference: ChEMBL document CHEMBL1152649, “Synthesis, cytotoxicity and human telomerase inhibition activities of a series of 1,2-heteroannelated anthraquinones and anthra[1,2-d]imidazole-6,11-dione homologues” (2009)
